# This is a sample that favours compounds with a hit; in the whole collection about 4.1% have one here.
# ROMK primary: ROMK potassium channel modulators, primary screen, cell-based, thallium flux, MLSMR library. ATP-sensitive inward rectifier potassium channel 1 (Homo sapiens), P48048. Tet-inducible ROMK, thallium flux fluorescence; actives lie on both sides. B-score at 10 µM. 130,000 tested, 2% active. AID 1918, 2009;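 active = signal ratio slope over the read window, or its plate-corrected B-score, at least 3 SD from the plate mean, either direction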;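 also: B-score of the F/F0 ratio slope over 7 to 12 s after thallium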
# KCC2 mod: KCC2 cotransporter modulators, thallium flux, primary screen, cell-based, HEK293 KCC2, FluoZin-2 fluorescence, MLSMR; KCC2 cells, thallium flux FluoZin-2 fluorescence; B-score of Tl+ flux slope (higher = more flux/activation; lower = inhibition) at 10 µM; 190,000 tested, 2.2% active;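 active = thallium flux slope and its plate-corrected score both differing from the plate sample mean at a set confidence after two filtering rounds, in either direction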;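 also: slope of fluorescence scaled to starting intensity during 10 to 20 s after thallium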
# Autophagy HCS: autophagy modulators in MEF cells, primary screen, imaging, high-content, MEF GFP-LC3; 190,000 tested, 0.98% active; MEF GFP-LC3 puncta imaging; test concentration mostly 10 µM; calls only at 10 µM (by protocol); AID 463193, 2010;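 active = percentage of spot-positive cells more than 3 SD above its plate mean, without a fluorescence outlier flag or 80% toxicity; inconclusive = no clear call, values can overlap the other calls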
# Redox H2O2 prof: compounds producing H2O2 with reducing agent – biochemical, NIH compound library profiling, artefact control for MLSCN library redox annotation, primary screen. DTT-dependent redox cycling H2O2, phenol red/HRP absorbance; 100% = 100 µM peroxide control, 0% = buffer. activation, % at 10 µM. 200,000 tested, 0.03% active. AID 878, 2007;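 active = activation of at least 50% relative to the plate's high and low controls in the primary single-dose screen; inactive = activation below 50%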;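 also: compound incubated with DTT at 0.8 mM final as the reducing agent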
# Dynein transport: inhibitors of GR-EGFP nuclear translocation, primary screen, dynein cargo transport inhibitor project, imaging, high-content, 3617.4 mouse cells; test concentration mostly 20 µM; stimulated with dexamethasone, 1 µM; hits give low values; z-score, hits read low; 220,000 tested, 0.47% active; AID 1381, 2008;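 active = plate z-score of nuclear minus cytoplasmic receptor signal below a set negative limit, without overly bright fluorescence or cell loss, cut at about -3.5 in these data, passing the limit was not always enough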;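 also: z-score of nuclear minus cytoplasmic ring GR-EGFP intensity difference per well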
#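 Buffer or medium: tet-free, stripped-serum medium; Also added: dexamethasone, 1.0 µM final; Technique: high-content fluorescence imaging after fixation; Times: 48 h induction, 1 h compound, 30 min dex at 37 °C; Read-out: per-cell GR-EGFP intensity, nucleus versus surrounding cytoplasmic ring, well-averaged.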
# KCC2 sec1: KCC2 modulators in sodium-free buffer, confirmation, cell-based, HEK293 KCC2, thallium flux, secondary assay. shares compounds with KCC2 mod. FluoZin2 fluorescence; hits give high values. normalised thallium flux (F/F0 slope) at 10 µM. 3,700 tested, 15% active. AID 1713, 2009;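 active = thallium flux slope above the same plate's solvent-only control mean plus 3 SD; inconclusive = the two replicate wells disagree; inactive = no significant difference from solvent-only control wells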
# KCC2 bumet counter: thallium flux persisting under bumetanide in KCC2 cells, confirmation, counter-screen for KCC2 modulator project, cell-based, HEK293 KCC2, FluoZin2, secondary assay 3. shares compounds with KCC2 mod. HEK293-KCC2 + bumetanide/ouabain; hits give high values. AID 1714, 2009. normalized thallium flux at 10 µM. 3,700 tested, 49% active;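 active = thallium entry rate above the same plate's blocked-transporter control wells by more than 3 SD; inconclusive = the two repeat wells disagree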;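 also: raw slope of fluorescence over initial fluorescence between 10 and 20 s after thallium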
# KCC2 sec2: KCC2 modulators without ouabain present, confirmation, cell-based, HEK293 KCC2, thallium flux, FluoZin2, secondary assay 2. normalized thallium flux at 10 µM. thallium flux FluoZin2 fluorescence; actives lie on both sides; F/F0 rise rate, 10–20 s post-thallium. 3,700 tested, 23% active. shares compounds with KCC2 mod;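 active = thallium flux slope more than 3 SD above or below the plate's solvent-only control mean, mostly below; inconclusive = the two repeat wells disagreed; inactive = no significant shift from solvent-only controls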
# HEK counter1: thallium flux modulation in parental HEK cells, confirmation, counter-screen for KCC2 modulator project, cell-based, counterscreen 1; shares compounds with KCC2 mod; HEK293 parental cells, thallium flux FluoZin2, ouabain; baseline-ratio fluorescence slope, 10–20 s after thallium; thallium flux rate (normalised fluorescence) at 10 µM; 3,700 tested, 46% active;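 active = thallium flux rate significantly above the same plate's solvent-only control wells, beyond their mean plus 3 SD; inconclusive = the two replicate wells gave conflicting results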
# KCC2 ouabain: KCC2 inhibitors and activators, ouabain retest, confirmation, HEK-KCC2 cells | shares compounds with KCC2 mod | HEK293-KCC2, thallium flux FluoZin2 fluorescence; bidirectional: low = inhibitor, high = activator | raw Tl+ flux slope (below DMSO = inhibition, above = activation) at 10 µM | 3,700 tested, 48% active;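 active = thallium flux slope beyond 3 SD from same-plate DMSO control mean in most replicates, usually higher, sometimes lower; inconclusive = repeat tests gave conflicting results; inactive = no significant difference from controls in most replicates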;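 also: slope of initial-normalized fluorescence between seconds 10 and 20 after thallium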
# HEK293 Tl flux2: native HEK Tl+ uptake effects, second counter-screen – HEK cells, counterscreen 2, counter-screen for KCC2 modulator project, confirmation | 3,700 tested, 33% active | shares compounds with KCC2 mod | thallium flux slope at 10 µM | HEK293 parental, thallium flux FluoZin-2 fluorescence slope;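 active = thallium flux slope above the same plate's solvent-control mean plus 3 SD in both duplicate wells; inconclusive = duplicate wells that disagreed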;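 also: run without ouabain in cells lacking the KCC2 cotransporter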
# Hits are given with their value; . = inactive; ? = inconclusive; / = not tested or not shown.
SMILES,ROMK primary,KCC2 mod,Autophagy HCS,Redox H2O2 prof,Dynein transport,KCC2 sec1,KCC2 bumet counter,KCC2 sec2,HEK counter1,KCC2 ouabain,HEK293 Tl flux2
c1ccc(-c2ccc(-n3ccnc3)cc2)cc1,.,/,.,.,.,.,.,?,.,0.0174,.
CCOC(=O)c1ccc(C(=O)OCC)c(NC(=S)Nc2ccc([N+](=O)[O-])cc2OC)c1,/,10.1,.,.,.,0.0134,0.0312,.,0.0241,0.0329,0.0138
O=C(NC(=S)N1CCc2ccccc21)C1CCC1,.,13.9,.,.,.,.,0.0251,.,0.0181,?,0.0159
COCCn1c(-c2ccccc2Cl)nc2c(c(=O)c3ccccc3n2C)c1=O,.,-4.82,.,.,.,?,.,0.0213,0.00583,0.0104,.
Cc1ccc(C(C)C)c(OCC(=O)N/N=C/c2cccn2C)c1,.,.,/,/,.,/,/,/,/,/,/
Cc1ccc(Nc2nnc(SCC3CCCCO3)s2)cc1 (stereo unspecified),.,.,.,.,.,/,/,/,/,/,/
O=C(COc1ccc(Br)cc1)N/N=C1\SCC(=O)N1c1ccc(F)cc1,.,.,.,.,.,/,/,/,/,/,/
O=C(Cn1cnc2c(nnn2Cc2ccccc2)c1=O)N1CCN(c2ccccc2)CC1,/,-4.5,.,.,.,.,.,.,.,0.014,.
Cc1csc2c(N3CCN(C(=O)Nc4ccccc4)CC3)ncnc12,.,.,/,/,.,/,/,/,/,/,/
CCOC(=O)C1(Cc2cccc(Cl)c2)CCCN(C(=O)C2CC2)C1 (stereo unspecified),/,.,.,.,.,/,/,/,/,/,/
CCCCn1c(-c2csc(CCC)c2)n[nH]c1=S,.,37.2,.,.,.,?,0.0799,0.0442,0.0322,0.0408,0.0314
N#Cc1nc(Cc2cccc3ccccc23)oc1NCC1CCCO1 (stereo unspecified),.,/,.,.,.,.,.,?,.,0.016,.
CCCn1c(SCC(=O)N2c3ccccc3CC2C)nnc1-c1ccco1 (stereo unspecified),.,-4.81,.,.,.,.,.,.,?,0.0178,.
Cc1[nH]c2ccccc2c1CCNC(=O)c1c(N)no[n+]1[O-],.,.,.,.,.,/,/,/,/,/,/
CC(C)CCn1c(O)c(N=Nc2ccccn2)c2ccccc21,.,6.87,.,.,.,.,0.0212,.,?,?,.
CC(C)c1nc2c(c(=O)c3ccccc3n2C)c(=O)n1CCc1ccccc1,/,-4.38,/,/,.,.,0.022,.,0.0124,.,.
